The text below walks through data of ChEMBL document CHEMBL1123670, “Inhibitors of cyclic AMP phosphodiesterase. 2. Structural variations of N-cyclohexyl-N-methyl-4-[(1,2,3,5-tetrahydro- 2-oxoimidazo[2,1-b]quinazolin-7-yl)-oxy]butyramide (RS-82856)” (J Med Chem, 1987).

The target in assay [1] is Phosphodiesterase; PDE3 & PDE4 (Homo sapiens) (UniProt P27815+Q14432+Q08499+Q07343+Q13370+Q08493). Put plainly: In vivo inhibition of cyclic AMP phosphodiesterase from dog heart. The method, boiled down: (§1)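 Cyclic AMP phosphodiesterase prepared from human platelets (IC50, nM) or from rat or dog heart tissue (IC25, nM). Each agent tested at five inhibitor concentrations in triplicate. IC50/IC25 read graphically from the dose-response curve.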

The species named for assay [2] is Homo sapiens. The experiment in a line: Inhibition of ADP-induced platelet aggregation at 100 uM concentration. The assay is classed as functional.
Assay [3] deals with Phosphodiesterase 3 (Homo sapiens, UniProt Q14432+Q13370). The experiment in a line: In vitro inhibition of cyclic AMP phosphodiesterase from human platelets.
The species named for assay [4] is Homo sapiens. The experiment in a line: Ratio of IC50 of inhibition of platelet aggregation to IC50 of inhibition of platelet PDE (Efficacy index). The assay is classed as functional. The method, boiled down: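 Efficacy index is the IC50 for inhibition of ADP-induced platelet aggregation divided by the IC50 for human platelet PDE inhibition. Both IC50s come from graphical dose-response curves (five concentrations, triplicate).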

A short description of assay [5]: Inhibition of ADP-induced platelet aggregation. The assay is classed as functional. The procedure, abridged:
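ADP-induced platelet aggregation. Read-out is the rate of change in percentage transmission of the primary aggregation phase after 5 min incubation. Each agent tested at five concentrations in triplicate, with experiments repeated at least twice using platelets from different donors. IC50 (μM) determined graphically.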

Assay [6] can be described thus: In vivo inhibition of cyclic AMP phosphodiesterase from rat heart. The following applies: in the assay text read “In vitro” for “In vivo”. The method, boiled down:
as §1

The mark [7] stands for this setting: Canis lupus familiaris; in the assay text read “In vitro” for “In vivo”; target entry is the homologue from another species.
Setting [8] is: Canis lupus familiaris; target entry is the homologue from another species; in the assay text read “In vitro” for “In vivo”.

As a reminder, the IC25 is the concentration needed for an effect of 25%. What is called IC50 is the concentration that inhibits the measured activity by half. A low value points to inhibition by little substance. `CN(C(=O)CCCOc1ccc2c(c1)CN1NC(=O)NC1=N2)C1CCCCC1` returned a 25% effect concentration (IC25) in assay [1] (setting [7]) of 180 nM. In addition, the IC50 result was “Not Active” in assay [2] and 500 nM in assay [3].

The compound `CN(C(=O)CCCOc1ccc2c(c1)CN1C(=N2)NC(=O)[C@H]1Cc1ccccc1)C1CCCCC1` had an IC25 in assay [1] (setting [8]) greater than 10000 nM. The half-inhibitory concentration (IC50) result in assay [2] was “Not Active”; in assay [3] it was greater than 10000 nM.

`CN(C(=O)CCCOc1ccc2c(c1)CN1CC(=O)NC1=N2)C(c1ccccc1)c1ccccc1`: in assay [4], the Ratio came out at 613. For the same compound, the IC50 is 9200 nM in assay [5] and 15 nM in assay [3]. The compound also gave an IC25 in assay [6] of 60 nM.

In assay [1] (setting [8]), `O=C(O)CCCOc1ccc2c(c1)CN1CC(=O)NC1=N2` yielded a 25% effect concentration (IC25) of 130 nM. The results for the half-maximal inhibitory concentration (IC50) result in assay [2] and in assay [3] were “Not Active” and 280 nM, respectively.

Take `O=C1CN2Cc3cc(OCCCC(=O)N4CCOCC4)ccc3N=C2N1`: the Ratio in assay [4] is listed as 33. Besides, the figures for the concentration for half-maximal inhibition (IC50) in assay [5] and in assay [3] were 53000 nM and 1600 nM, respectively. Moreover, the IC25 in assay [6] turned out to be 7000 nM.

On to `CN(C(=O)CCCOc1ccc2c(c1)CN1C(=N2)NC(=O)[C@H]1c1ccccc1)C1CCCCC1`, for which, in assay [1] (setting [8]), the concentration for an effect of 25% (IC25) amounted to 3300 nM. The half-inhibitory concentration (IC50) entry is recorded as “Not Active” in assay [2] and 3300 nM in assay [3].

On to `CN(C(=O)CCCCOc1ccc2c(c1)CN1CC(=O)NC1=N2)C1CCCCC1`, for which the Ratio in assay [4] is 187. Also, the IC50 in assay [5] was found to be 860 nM; in assay [3], 4.6 nM. The compound also came in with an IC25 in assay [6] of 22 nM.

As to `O=C(O)CN(C(=O)CCCOc1ccc2c(c1)CN1CC(=O)NC1=N2)C1CCCCC1`, in assay [4], the Ratio turned out to be 1040. The IC50 in assay [5] stood at 5200 nM; in assay [3], 5 nM. For the same compound, in assay [6], the IC25 came to 100 nM.

Regarding `O=C1CN2Cc3cc(OCCCC(=O)N(CCO)C4CCCCC4)ccc3N=C2N1`, the Ratio in assay [4] came to 228. For the same compound, the figures for the IC50 in assay [5] and in assay [3] were 2850 nM and 12.5 nM, respectively. Besides, in assay [6], it took 70 nM to reach the 25% level (IC25).

For the compound `CN(Cc1ccccc1)C(=O)CCCOc1ccc2c(c1)CN1CC(=O)NC1=N2`, the Ratio in assay [4] is given as 38. The IC50 in assay [5] came to 980 nM; in assay [3], 26 nM. In addition, the 25% effect concentration (IC25) in assay [6] came to 240 nM.

As for `O=C1CN2Cc3cc(OCCCC(=O)N4CCCC4)ccc3N=C2N1`, the Ratio in assay [4] was 241. For the same compound, the IC50 amounted to 82000 nM in assay [5] and 340 nM in assay [3]. Also, the 25% effect level in assay [6] (IC25) was put at 1700 nM.

On to `CN(C(=O)CCC[S+]([O-])c1ccc2c(c1)CN1CC(=O)NC1=N2)C1CCCCC1` (configuration not stated), for which the IC25 in assay [1] (setting [7]) worked out at 6200 nM. The IC50 entry was “Not Active” in assay [2] and 1700 nM in assay [3].

As to `CN(C(=O)COc1ccc2c(c1)CN1CC(=O)NC1=N2)C1CCCCC1`, the Ratio in assay [4] came out at 8.5. The IC50 in assay [5] was 7000 nM; in assay [3] it was 820 nM. Besides, the concentration for an effect of 25% (IC25) in assay [6] is 4400 nM.

With `CN(C(=O)CCCCCOc1ccc2c(c1)CN1CC(=O)NC1=N2)C1CCCCC1`, in assay [4], the Ratio worked out at 158. The values for the IC50 in assay [5] and in assay [3] were 1900 nM and 12 nM, respectively. Besides, the IC25 in assay [6] came out at 21 nM.

In turn, `CN(C(=O)CCCOc1ccc2c(c1)CN1CCNC1=N2)C1CCCCC1` displayed an IC25 in assay [1] (setting [7]) of 21000 nM. The figures for the concentration for half-maximal inhibition (IC50) entry in assay [2] and in assay [3] were “Not Active” and 27000 nM, respectively.

With `O=C1CN2Cc3cc(OCCCC(=O)N(C4CCCCC4)C4CCCCC4)ccc3N=C2N1`, the Ratio in assay [4] turned out to be 300. The half-maximal inhibitory concentration (IC50) in assay [5] is 420 nM; in assay [3], 1.45 nM. Besides, the 25% effect level in assay [6] (IC25) was put at 16 nM.

In assay [1] (setting [8]), `CNC(=O)CCCOc1ccc2c(c1)CN1CC(=O)NC1=N2` had a 25% effect concentration (IC25) of 1300 nM. In addition, the IC50 result in assay [2] was “Not Active”; in assay [3], 1600 nM.

In assay [1] (setting [7]), `CC(C)[C@H]1C(=O)NC2=Nc3ccc(OCCCC(=O)N(C)C4CCCCC4)cc3CN21` displayed an IC25 of 6400 nM. Also, the half-maximal inhibitory concentration (IC50) entry in assay [2] is on record as “Not Active”; in assay [3], greater than 10000 nM.

For `O=C1CN2Cc3cc(OCCCC(=O)N4CCCCC4)ccc3N=C2N1`, in assay [4], the Ratio is reported as 56. In addition, the 50% inhibitory concentration (IC50) in assay [5] came to 14500 nM; in assay [3], 260 nM. In assay [6], this compound had a 25% effect concentration (IC25) of 1500 nM.

`CN(C(=O)CCCOc1ccc2c(c1)CN1C(=N2)NC(=O)[C@@H]1c1ccccc1)C1CCCCC1` displayed a concentration for an effect of 25% (IC25) in assay [1] (setting [8]) of 4200 nM. In addition, the IC50 result is listed as “Not Active” in assay [2] and 3800 nM in assay [3].

For `CN(C(=O)CCCCCCOc1ccc2c(c1)CN1CC(=O)NC1=N2)C1CCCCC1`, the Ratio in assay [4] was 287. Moreover, the values for the IC50 in assay [5] and in assay [3] were 4600 nM and 16 nM, respectively. Further, it took 45 nM to reach the 25% level in assay [6] (IC25).

In the case of `O=C1CN2Cc3cc(OCCCC(=O)N4CCCC5CCCCC54)ccc3N=C2N1` (configuration not stated), the Ratio in assay [4] is given as 65. Besides, the IC50 in assay [5] was 880 nM; in assay [3] it was 13.5 nM. For the same compound, the 25% effect concentration (IC25) in assay [6] was 200 nM.

On to `O=C1CN2Cc3cc(OCCCC(=O)N(C(CO)CO)C4CCCCC4)ccc3N=C2N1`, for which the Ratio in assay [4] came out at 6833. For the same compound, the IC50 is 82000 nM in assay [5] and 12 nM in assay [3]. Besides, in assay [1] (setting [8]), it took 26 nM to reach the 25% level (IC25).

As for `COC1=NC2=Nc3ccc(OCCCC(=O)N(C)C4CCCCC4)cc3CN2C1`, in assay [1] (setting [8]), the 25% effect level (IC25) was put at 2700 nM. Besides, the 50% inhibitory concentration (IC50) entry in assay [2] is “Not Active”; in assay [3], 9600 nM.

Turning to `CN(C(=O)CCCOc1ccc2c(c1)CN1C(=N2)NC(=O)C12CC2)C1CCCCC1`, the Ratio in assay [4] is 66. Also, the IC50 in assay [5] stood at 50000 nM; in assay [3] it was 760 nM. This compound also displayed an IC25 in assay [1] (setting [7]) of 3700 nM.

Consider `CN(C(=O)CCCOc1ccc2c(c1)CN1C(=N2)NC(=O)[C@@H]1Cc1ccccc1)C1CCCCC1`, for which the 25% effect concentration (IC25) in assay [1] (setting [8]) was greater than 10000 nM. Further, the results for the half-maximal inhibitory concentration (IC50) result in assay [2] and in assay [3] were “Not Active” and greater than 10000 nM, respectively.

Take `O=C1CN2Cc3cc(OCCCC(=O)N4CCCc5ccccc54)ccc3N=C2N1`: in assay [4], the Ratio came out at 105. For the same compound, the half-inhibitory concentration (IC50) came out at 1050 nM in assay [5] and 10 nM in assay [3]. In assay [6], this compound registered a 25% effect concentration (IC25) of 160 nM.

`CC(C)N(C(=O)CCCOc1ccc2c(c1)CN1CC(=O)NC1=N2)C1CCCCC1`: the Ratio in assay [4] is recorded as 81. The IC50 in assay [5] amounted to 260 nM; in assay [3], 3.2 nM. Further, in assay [1] (setting [7]), the 25% effect concentration (IC25) was found to be 15 nM.

As to `CN(C(=O)CCCOc1ccc2c(c1)CN1CC(=O)NC1=N2)C1CCC(O)CC1` (configuration not stated), the Ratio in assay [4] turned out to be 208. In addition, the figures for the IC50 in assay [5] and in assay [3] were 25000 nM and 120 nM, respectively. This compound gave a 25% effect concentration (IC25) in assay [1] (setting [8]) of 290 nM.

Turning to `CC(O)[C@@H]1C(=O)NC2=Nc3ccc(OCCCC(=O)N(C)C4CCCCC4)cc3CN21` (some centres not stated), in assay [4], the Ratio was found to be 34. The half-inhibitory concentration (IC50) in assay [5] is 54000 nM; in assay [3] it was 1600 nM. The same compound yielded an IC25 in assay [1] (setting [7]) of 3700 nM.

Compound `O=C1CN2Cc3cc(OCCCC(=O)N(Cc4ccccc4)Cc4ccccc4)ccc3N=C2N1` came in with an IC25 in assay [6] of 60 nM.

On to `CN1C(=O)CN2Cc3cc(OCCCC(=O)N(C)C4CCCCC4)ccc3N=C21`, for which the 25% effect level in assay [1] (setting [7]) (IC25) was put at 39000 nM. Also, the IC50 entry in assay [2] is given as “Not Active”; in assay [3] it was 76000 nM.

`CN(C(=O)CCCOc1ccc2c(c1)CN1CC(=O)NC1=N2)c1ccccc1`: the Ratio in assay [4] is listed as 15. For the same compound, the IC50 amounted to 390 nM in assay [5] and 26 nM in assay [3]. In assay [6], this compound returned an IC25 of 350 nM.
